Measured values gathered from unrelated publications.
Lines come from different studies, so protocols differ.
PFF0160c: Dihydroorotate dehydrogenase (quinone), mitochondrial (PFF0160c, Plasmodium falciparum, UniProt Q08210)
PFF0160c E182D: Dihydroorotate dehydrogenase (quinone), mitochondrial (PFF0160c, Plasmodium falciparum, UniProt Q08210, E182D)
PROC: Vitamin K-dependent protein C (PROC, Homo sapiens, UniProt P04070)

CNC(=O)[C@H](C)NC(=O)c1[nH]cc(Cc2ccc(C(F)(F)F)nc2)c1C — IC50 (PFF0160c; enzyme activity; inhibitor; absorbance): 39000 nM
Cc1noc2nc(C(F)(F)F)nc(Nc3ccc(C(F)(F)F)cc3)c12 — IC50 (PFF0160c; enzyme activity; inhibitor; absorbance): 610 nM
Cc1c(Cc2ccc(C(F)(F)F)nc2)c[nH]c1C(=O)N[C@@H](C)C(N)=O — IC50 (PFF0160c; enzyme activity; inhibitor; absorbance): > 100000 nM
Cc1noc2nc(C(F)(F)F)nc(NC3Cc4cc(F)c(F)cc4C3)c12 — IC50 (PFF0160c; enzyme activity; inhibitor; absorbance): 110 nM
Cc1cc(C(C)NC(=O)c2[nH]cc(Cc3ccc(C(F)(F)F)nc3)c2C)n[nH]1 (stereo not drawn) — IC50 (PFF0160c; enzyme activity; inhibitor; absorbance): 100 nM
COc1ccc(C(=O)NCC(C)(C)c2nc(-c3ccc(Cl)c(O)c3)c(-c3ccncc3)[nH]2)cc1OCCN(C(C)C)C(C)C — IC50 (PFF0160c; enzyme activity; inhibitor; absorbance): > 10000 nM
Cc1c(Cc2ccc(C(F)(F)F)nc2)c[nH]c1C(=O)NC(C)c1nc[nH]n1 (stereo not drawn) — IC50 (PFF0160c; enzyme activity; inhibitor; absorbance): > 100000 nM
Cc1nc(Nc2ccc(C)c(Cl)c2)c2c(C)noc2n1 — IC50 (PFF0160c; enzyme activity; inhibitor; absorbance): 130 nM
CCOC(=O)c1[nH]cc(Cc2cccc3ncoc23)c1C — IC50 (PFF0160c; enzyme activity; inhibitor; absorbance): 100 nM
CCc1ccccc1N=C1c2c(cccc2[N+](=O)[O-])C(=O)C1C(C)=O (stereo not drawn) — IC50 (PFF0160c E182D; enzyme activity; inhibitor; absorbance): 384 nM
Cc1noc2nc(C(F)(F)F)nc(Nc3ccc(S(F)(F)(F)(F)F)cc3)c12 — IC50 (PFF0160c; enzyme activity; inhibitor; absorbance): 250 nM
CCc1nc2nc(C)cc(Nc3ccc4c(c3)OCCO4)n2n1 — IC50 (PFF0160c E182D; enzyme activity; inhibitor; absorbance): > 10000 nM
Cc1nc(NC2CCc3ccc(Cl)cc3C2)c2c(C)noc2n1 (stereo not drawn) — IC50 (PFF0160c; enzyme activity; inhibitor; absorbance): 17 nM
Cc1c(Cc2ccc(C(F)(F)F)nc2)c[nH]c1C(=O)NC(C)c1cc(C(N)=O)[nH]n1 (stereo not drawn) — IC50 (PFF0160c; enzyme activity; inhibitor; absorbance): 350 nM
Cc1cc(Nc2ccc(C)c(Cl)c2)n2nc(C(F)(F)F)nc2n1 — IC50 (PFF0160c; enzyme activity; inhibitor; absorbance): 29.1 nM
CCCCCNC(=N)N/N=C/c1c[nH]c2ccc(OC)cc12 — IC50 (5-hydroxytryptamine receptor 2A (HTR2A, Homo sapiens, UniProt P28223); calcium signal; antagonist; fluorescence): 1500 nM
CN(C)S(=O)(=O)c1ccc(Sc2ccccc2)c(C(=O)N2CCCC(C(N)=O)C2)c1 (stereo not drawn) — IC50 (PFF0160c E182D; enzyme activity; inhibitor; absorbance): 2560 nM
O=S(=O)(O)c1nc2ccccc2[nH]1 — IC50 (racE (Bacillus subtilis, UniProt P94556, N75L); enzyme activity; inhibitor; absorbance): 198000 nM
Cc1nc(Nc2ccc(C(F)(F)F)nc2)c2c(C)noc2n1 — IC50 (PFF0160c; enzyme activity; inhibitor; absorbance): 150 nM
Cc1c(C(=O)NC(C)c2nc[nH]n2)[nH]c(Cl)c1Cc1ccc(C(F)(F)F)nc1 (stereo not drawn) — IC50 (PFF0160c; enzyme activity; inhibitor; absorbance): > 100000 nM
COc1ccc(-n2ccnc2SCC(=O)Nc2cc(C)ccc2C)c(OC)c1 — IC50 (PFF0160c; enzyme activity; inhibitor; absorbance): 324 nM
CC(C)C[C@@H]1C(=O)N[C@H]([C@@H](C)O)C(=O)N[C@H](C)[C@@H](C)C(=O)O[C@@H](Cc2ccccc2)C(=O)N(C)[C@@H](C(C)C)C(=O)N2CCC[C@H]2C(=O)N(C)[C@H](Cc2ccccc2)C2=N[C@@H](CS2)C(=O)N[C@H](C)C2=N[C@@H](CS2)C(=O)N1C — IC50 (PROC; enzyme activity; inhibitor): 66600 nM
Cc1nc(NC2CCc3ccc(Br)cc3C2)c2c(C)noc2n1 (stereo not drawn) — IC50 (PFF0160c; enzyme activity; inhibitor; absorbance): 22 nM
CCNC(=O)c1ccc(-n2nc(C)cc2-c2ccccc2)cc1 — IC50 (PFF0160c; enzyme activity; inhibitor; absorbance): 740 nM
CC[C@H]1NC(=O)[C@@H]2CSC(=N2)[C@H](Cc2ccccc2)N(C)C(=O)[C@@H]2CCCN2C(=O)[C@H](C(C)C)N(C)C(=O)[C@H](Cc2ccccc2)OC(=O)[C@H](C)[C@@H](C)NC(=O)[C@@H]([C@@H](C)O)NC(=O)[C@@H](CC(C)C)N(C)C(=O)[C@@H]2CSC1=N2 — IC50 (PROC; enzyme activity; inhibitor): 62000 nM
CCc1nc2nc(C)cc(Nc3ccc(F)c(Cl)c3)n2n1 — IC50 (PFF0160c E182D; enzyme activity; inhibitor; absorbance): > 10000 nM
O=C(Nc1ccccc1)OCC(CN1CCCCC1)OC(=O)Nc1ccccc1 (stereo not drawn) — IC50 (Kappa-type opioid receptor (OPRK1, Homo sapiens, UniProt P41145); ligand displacement; radioligand): 1420 nM
